Experiment [1] is filed under the species Rattus norvegicus. Description: Effect on cumulative food intake per 100 g body weight of Sprague-Dawley rat at 160 ug after 6 hrs. It counts as functional. In a few lines:
(§1)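 Young-adult male rats (125–150 g), singly housed, acclimated 1 week and trained daily for a further week. Test compound given sc at 160 μg/kg mid-morning, then returned to cages with a known amount of chow. Cumulative intake recorded at 2 or 6 h as g food/100 g body weight.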

The species named for experiment [2] is Rattus norvegicus. Description: Inhibition of hexarelin-stimulated cumulative food intake per 100 g body weight of Sprague-Dawley rat at 160 ug after 6 hrs. In kind it is functional. The essentials:
(§2)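 Young-adult male rats (125–150 g), singly housed, acclimated and trained. Compound given sc at time −10 min (0, 20, 80, 160 or 320 μg/kg), then hexarelin 80 μg/kg sc at time 0. Rats returned to home cages with a known amount of chow. Cumulative intake recorded as g food/100 g body weight at 2 h and 6 h.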

Experiment [3] is filed under the species Rattus norvegicus. Description: Inhibition of hexarelin-stimulated cumulative food intake per 100 g body weight of Sprague-Dawley rat at 160 ug after 2 hrs. It counts as functional. The essentials: as §2
The species named for experiment [4] is Rattus norvegicus. The experiment in a line: Effect on cumulative food intake per 100 g body weight of Sprague-Dawley rat at 160 ug after 2 hrs. In kind it is functional. In a few lines: as §1
Experiment [5] deals with T1, Growth hormone secretagogue receptor type 1 (Homo sapiens, UniProt Q92847). Description: Activity at human GHS1a receptor expressed in CHO cells assessed as accumulation of intracellular calcium level at 10 uM relative to ghrelin. In kind it is functional, cell-based. In a few lines:
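CHO cells transiently electroporated with hGHS-R1a, loaded 24 h later with 1 μM Fluo-4AM (1 h, 37 °C, dark), then de-esterified 30 min at room temperature. Fluorescence (ex 485/em 525 nm) recorded over 60 s, compound at 10 μM added at 15 s. Triplicates, at least two independent experiments. Response expressed as percent of maximum with 0.1 μM ghrelin.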

The test system of experiment [6] is Rattus norvegicus. Description: Inhibition of hexarelin-stimulated cumulative food intake per 100 g body weight of Sprague-Dawley rat at 80 ug/kg. It counts as functional. In a few lines: as §2
Experiment [7] has as its target T1, Growth hormone secretagogue receptor type 1. The experiment in a line: Antagonist activity at human GHS1a receptor expressed in CHO cells assessed as accumulation of intracellular calcium level. In kind it is functional, cell-based. Background: Calcium flux is commonly read through the fluorescence of an indicator in the cells.
The subject of experiment [8] is Rattus norvegicus. Description: Inhibition of hexarelin-stimulated cumulative food intake per 100 g body weight of Sprague-Dawley rat at 20 ug/kg. In kind it is functional. In a few lines:
as §2

Experiment [9] concerns Rattus norvegicus. The experiment in a line: Inhibition of hexarelin-stimulated cumulative food intake per 100 g body weight of Sprague-Dawley rat at 320 ug/kg. It counts as functional. The essentials: as §2
The subject of experiment [10] is Rattus norvegicus. Description: Inhibition of growth hormone secretion in infant Sprague-Dawley rat at 160 ug/kg, sc. It counts as functional. In a few lines:
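Male 10-day-old pups (~25 g), separated from dams 1 h before testing, groups of eight. Dosed sc with vehicle (DMSO, final 1:300), compound 160 μg/kg, or compound 10 min before hexarelin 80 μg/kg sc. Decapitated 15 min later; plasma GH measured by rat GH enzyme immunoassay and expressed as ng/mL against the NIDDK-rGH-RP-2 standard.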

T1 sequence (Q92847 whole entry): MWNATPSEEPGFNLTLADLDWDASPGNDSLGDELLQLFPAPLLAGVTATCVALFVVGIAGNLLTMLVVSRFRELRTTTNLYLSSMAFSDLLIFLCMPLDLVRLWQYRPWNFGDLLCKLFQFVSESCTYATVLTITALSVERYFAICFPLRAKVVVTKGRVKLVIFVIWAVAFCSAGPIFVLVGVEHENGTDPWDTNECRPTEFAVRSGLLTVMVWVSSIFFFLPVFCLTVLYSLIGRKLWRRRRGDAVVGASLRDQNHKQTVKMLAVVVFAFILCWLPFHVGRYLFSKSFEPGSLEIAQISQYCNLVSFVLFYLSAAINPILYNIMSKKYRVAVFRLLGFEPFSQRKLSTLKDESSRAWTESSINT

As to `COc1ccc(Cn2c(CCc3c[nH]c4ccccc34)nnc2[C@@H](Cc2c[nH]c3ccccc23)NC(=O)[C@H]2CCCN2)cc1`, the Activity stood at 0.03 g in the experiment listed under Rattus norvegicus [1]; 0.36 g in the experiment listed under Rattus norvegicus [2]; 0.05 g in the experiment filed under Rattus norvegicus [3]; 0.01 g in the experiment filed under Rattus norvegicus [4]; 7% in experiment [5]; 0.15 g with Rattus norvegicus [6]. Further, the figures for the Activity in the experiment on Rattus norvegicus [8] and in the experiment on Rattus norvegicus [9] were 0.17 g and 0.58 g, respectively. Besides, the Kb (commonly the affinity of an antagonist, worked out from how it opposes an agonist) in experiment [7] came to 7 nM.
`COc1ccc(Cn2c(CCc3ccccc3)nnc2[C@@H](Cc2c[nH]c3ccccc23)NC(=O)[C@H]2CCCCN2)cc1`: the Activity is 0.01 g in the experiment listed under Rattus norvegicus [1]; 1.07 g in the experiment filed under Rattus norvegicus [2]; 0.85 g in the experiment listed under Rattus norvegicus [3]; 6.09 ng/mL in the experiment with Rattus norvegicus [10]; 0.01 g in the experiment filed under Rattus norvegicus [4]; 7% in experiment [5].
Take `COc1ccc(Cn2c(CCc3ccccc3)nnc2[C@@H](Cc2c[nH]c3ccccc23)NC(=O)CN)cc1`: the Activity in the experiment listed under Rattus norvegicus [1] amounted to 0.04 g; in the experiment filed under Rattus norvegicus [2], 0.28 g; in the experiment filed under Rattus norvegicus [3], 0.01 g; with Rattus norvegicus [10], 9.85 ng/mL; in the experiment filed under Rattus norvegicus [4], 0.01 g; in [5], 0%. Also, the Activity came out at 0.56 g in the experiment with Rattus norvegicus [6], 0.63 g in the experiment with Rattus norvegicus [8] and 0.36 g in the experiment with Rattus norvegicus [9].
